Reference: ChEMBL document CHEMBL1122517, “2-Phenylindoles. Relationship between structure, estrogen receptor affinity, and mammary tumor inhibiting activity in the rat” (1984)
Several values for one entry are separate records, joined by “and”; a condition that tells them apart may be missing. Equal entries are not always repeated.

Assays:
[1] = target: T1, Estrogen receptor (Mus musculus) (UniProt O08537+P19785); assay: Uterotrophic activity in mice as uterus dry weight (mg)/body weight (g) *100 at 1 ug dose; format: functional, tissue-based
T1 sequence (O08537 whole entry, looked up): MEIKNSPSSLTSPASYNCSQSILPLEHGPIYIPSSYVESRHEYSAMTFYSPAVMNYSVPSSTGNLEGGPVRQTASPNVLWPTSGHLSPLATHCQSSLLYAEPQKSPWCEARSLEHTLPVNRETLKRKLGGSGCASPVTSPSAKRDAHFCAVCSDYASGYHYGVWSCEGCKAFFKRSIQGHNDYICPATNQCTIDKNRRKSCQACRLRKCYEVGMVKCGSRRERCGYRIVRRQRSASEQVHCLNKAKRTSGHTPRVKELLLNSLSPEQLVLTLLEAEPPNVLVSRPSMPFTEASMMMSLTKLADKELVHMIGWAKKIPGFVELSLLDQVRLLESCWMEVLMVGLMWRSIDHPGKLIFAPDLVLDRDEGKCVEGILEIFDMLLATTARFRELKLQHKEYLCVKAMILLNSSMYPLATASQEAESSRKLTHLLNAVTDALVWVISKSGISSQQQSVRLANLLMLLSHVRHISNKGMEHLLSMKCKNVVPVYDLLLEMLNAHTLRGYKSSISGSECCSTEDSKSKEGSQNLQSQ
T1 sequence (P19785 whole entry, looked up): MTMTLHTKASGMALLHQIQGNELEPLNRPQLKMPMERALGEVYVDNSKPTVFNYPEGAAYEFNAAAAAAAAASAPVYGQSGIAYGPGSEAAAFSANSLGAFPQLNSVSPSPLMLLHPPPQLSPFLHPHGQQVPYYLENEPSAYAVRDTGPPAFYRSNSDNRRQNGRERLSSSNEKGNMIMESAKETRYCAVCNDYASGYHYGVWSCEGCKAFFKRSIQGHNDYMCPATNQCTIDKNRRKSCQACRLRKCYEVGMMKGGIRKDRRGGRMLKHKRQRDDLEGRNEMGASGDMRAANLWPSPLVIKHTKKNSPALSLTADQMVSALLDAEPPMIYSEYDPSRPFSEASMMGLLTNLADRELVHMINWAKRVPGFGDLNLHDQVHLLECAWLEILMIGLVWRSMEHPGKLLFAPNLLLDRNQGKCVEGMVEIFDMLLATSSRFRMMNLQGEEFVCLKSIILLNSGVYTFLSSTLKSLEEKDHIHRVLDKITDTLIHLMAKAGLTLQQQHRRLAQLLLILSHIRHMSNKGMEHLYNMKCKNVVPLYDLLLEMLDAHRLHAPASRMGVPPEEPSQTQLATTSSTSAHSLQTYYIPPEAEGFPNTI
Summary of the method: (§1)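 Immature 19-day-old female NMRI mice, groups of 10. Compound dose per animal in olive oil (50 µL) sc on 3 consecutive days. Mice were killed 24 h after the last injection. Uteri were Bouin-fixed 20 h, cleaned, washed with alcoholic LiCl, and dried at 100 °C for 24 h. Effect = uterine dry weight (mg)/body weight (g) ×100; mean ± SD.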

[2] = species: Rattus norvegicus; assay: Change in body weight of DMBA-induced mammary carcinoma tumor bearing rats at 4 mg dose; format: functional
Summary of the method: (§2)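 DMBA-induced tumor-bearing Sprague-Dawley rats (20 mg DMBA by gavage at 50 days old), randomized when tumor area exceeded 140 mm². Dose per kg was given sc in olive oil, single dose daily Monday to Thursday, double dose Friday. Body weight was measured twice weekly. Read-out was % change in body weight.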

[3] = species: Rattus norvegicus; assay: Partial remission (%) of DMBA-induced mammary carcinoma tumors in rats at 4 mg dose; format: functional
Summary of the method: (§3)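 Female Sprague-Dawley rats, 50 days old, given a single 20 mg DMBA dose in 1 mL olive oil by gavage. Rats were palpated twice weekly from day 30, and those without tumors by day 70 were discarded. Rats were randomized once tumor area exceeded 140 mm². Drug dose was per kg in olive oil (1 mL/kg) sc, single dose Mon–Thu and double dose Fri. Tumor area (caliper, two perpendicular axes) and body weight were measured twice weekly.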

[4] = species: Rattus norvegicus; assay: Change in DMBA-induced mammary carcinoma tumor area in rats at 4 mg dose; -100-47; format: functional
Summary of the method: (§4)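 Female Sprague-Dawley rats got one 20 mg DMBA dose by gavage at 50 days old and were palpated twice weekly from day 30. Rats were randomized once tumor area exceeded 140 mm². Dose (per kg) was given sc in olive oil, once daily Monday to Thursday and doubled on Friday. Tumor area was taken from caliper measurements of two perpendicular axes, twice weekly. Change per animal is given as median % and range.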

[5] = species: Rattus norvegicus; assay: Complete remission (%) of DMBA-induced mammary carcinoma tumors in rats at 4 mg dose; format: functional
Summary of the method: (§5)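 DMBA-induced tumors in Sprague-Dawley rats, entered when tumor area exceeded 140 mm². Dose per kg was given sc in olive oil, daily Monday to Thursday with a double dose Friday. Tumors were measured by calipers twice weekly. Tumor number was counted at the start of the test. Complete remission meant the tumor was no longer palpable. Partial remission meant reduction to ≤50% of initial size. New tumor appearance was recorded.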

[6] = target: T1, Estrogen receptor (Mus musculus); assay: Anti-uterotrophic activity in mice as uterus dry weight (mg)/body weight (g) *100 at 125 ug dose; format: functional, tissue-based
Summary of the method: (§6)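 Immature female NMRI mice, 19 days old, groups of 10, given sc injections on 3 consecutive days. Each injection held 0.4 μg estrone plus the indole dose per animal, in olive oil (50 μL). Killed 24 h after the last injection. Uteri were fixed in Bouin solution, washed, and dried 24 h at 100 °C. Read-out was uterine dry weight (mg)/body weight (g) × 100, mean ± SD.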

[7] = target: T1, Estrogen receptor (Mus musculus); assay: Uterotrophic activity in mice as uterus dry weight (mg)/body weight (g) *100 at 25 ug dose; format: functional, tissue-based; summary of the method: as §1
[8] = target: T1, Estrogen receptor (Mus musculus); assay: Anti-uterotrophic activity in mice as uterus dry weight (mg)/body weight (g) *100 at 5 ug dose; format: functional, tissue-based; summary of the method: as §6
[9] = species: Rattus norvegicus; assay: Change in DMBA-induced mammary carcinoma tumor area in rats at 4 mg dose; format: functional; summary of the method: as §4
[10] = target: T1, Estrogen receptor (Mus musculus); assay: Percentage inhibition of uterotrophic activity at 25 ug dose; format: functional
Summary of the method: (§7)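 Antiuterotrophic test in immature 19-day-old female NMRI mice (n=10), dosed sc on 3 consecutive days with 0.4 µg estrone per animal per day plus compound in olive oil. Uterine dry weight/body weight ×100 was read 24 h after the last dose. Inhibition % = 100 − [(E_S,T − E_V)/(E_S − E_V)]×100.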

[11] = species: Rattus norvegicus; assay: Number of DMBA-induced mammary carcinoma tumors in rats at 4 mg dose; format: functional; summary of the method: as §5
[12] = species: Rattus norvegicus; assay: Formation of new DMBA-induced mammary carcinoma tumors in rats at 4 mg dose; format: functional; summary of the method: as §5
[13] = target: T1, Estrogen receptor (Mus musculus); assay: Uterotrophic activity in mice as uterus dry weight (mg)/body weight (g) *100 at 5 ug dose; format: functional, tissue-based; summary of the method: as §1
[14] = target: T1, Estrogen receptor (Mus musculus); assay: Percentage inhibition of uterotrophic activity at 5 ug dose; format: functional; summary of the method: as §7
[15] = target: T1, Estrogen receptor (Mus musculus); assay: Uterotrophic activity in mice as uterus dry weight (mg)/body weight (g) *100 at 125 ug dose; format: functional, tissue-based; summary of the method: as §1
[16] = target: T1, Estrogen receptor (Mus musculus); assay: Anti-uterotrophic activity in mice as uterus dry weight (mg)/body weight (g) *100 at 1 ug dose; format: functional, tissue-based; summary of the method: as §6
[17] = target: T1, Estrogen receptor (Mus musculus); assay: Percentage inhibition of uterotrophic activity at 125 ug dose; format: functional; summary of the method: as §7
[18] = target: T1, Estrogen receptor (Mus musculus); assay: Percentage inhibition of uterotrophic activity at 1 ug dose; format: functional; summary of the method: as §7
[19] = species: Rattus norvegicus; assay: Percent unchanged DMBA-induced mammary carcinoma tumors in rats at 4 mg dose; format: functional; summary of the method: as §3
[20] = species: Rattus norvegicus; assay: Percent progressive DMBA-induced mammary carcinoma tumors in rats at 4 mg dose; format: functional; summary of the method: as §3
[21] = target: T1, Estrogen receptor (Mus musculus); assay: Anti-uterotrophic activity in mice as uterus dry weight (mg)/body weight (g) *100 at 25 ug dose; format: functional, tissue-based; summary of the method: as §6
[22] = species: Rattus norvegicus; assay: Change in DMBA-induced mammary carcinoma tumor area in rats at 5.1 mg dose; -44-333; format: functional; summary of the method: as §4
[23] = species: Rattus norvegicus; assay: Number of DMBA-induced mammary carcinoma tumors in rats at 5.1 mg dose; format: functional; summary of the method: as §5
[24] = species: Rattus norvegicus; assay: Change in DMBA-induced mammary carcinoma tumor area in rats at 5.1 mg dose; format: functional; summary of the method: as §4
[25] = species: Rattus norvegicus; assay: Formation of new DMBA-induced mammary carcinoma tumors in rats at 5.1 mg dose; format: functional; summary of the method: as §5
[26] = species: Rattus norvegicus; assay: Percent unchanged DMBA-induced mammary carcinoma tumors in rats at 5.1 mg dose; format: functional; summary of the method: as §3
[27] = species: Rattus norvegicus; assay: Partial remission (%) of DMBA-induced mammary carcinoma tumors in rats at 1.7 mg dose; format: functional; summary of the method: as §5
[28] = species: Rattus norvegicus; assay: Percent progressive DMBA-induced mammary carcinoma tumors in rats at 1.7 mg dose; format: functional; summary of the method: as §3
[29] = species: Rattus norvegicus; assay: Complete remission (%) of DMBA-induced mammary carcinoma tumors in rats at 5.1 mg dose; format: functional; summary of the method: as §5
[30] = species: Rattus norvegicus; assay: Percent progressive DMBA-induced mammary carcinoma tumors in rats at 5.1 mg dose; format: functional; summary of the method: as §3
[31] = species: Rattus norvegicus; assay: Change in body weight of DMBA-induced mammary carcinoma tumor bearing rats at 5.1 mg dose; format: functional; summary of the method: as §2
[32] = species: Rattus norvegicus; assay: Change in DMBA-induced mammary carcinoma tumor area in rats at 1.7 mg dose; format: functional; summary of the method: as §4
[33] = species: Rattus norvegicus; assay: Change in body weight of DMBA-induced mammary carcinoma tumor bearing rats at 1.7 mg dose; format: functional; summary of the method: as §2
[34] = species: Rattus norvegicus; assay: Percent unchanged DMBA-induced mammary carcinoma tumors in rats at 1.7 mg dose; format: functional; summary of the method: as §3
[35] = species: Rattus norvegicus; assay: Formation of new DMBA-induced mammary carcinoma tumors in rats at 1.7 mg dose; format: functional; summary of the method: as §5
[36] = species: Rattus norvegicus; assay: Change in DMBA-induced mammary carcinoma tumor area in rats at 1.7 mg dose; 318-1054; format: functional; summary of the method: as §4
[37] = species: Rattus norvegicus; assay: Number of DMBA-induced mammary carcinoma tumors in rats at 1.7 mg dose; format: functional; summary of the method: as §5
[38] = species: Rattus norvegicus; assay: Partial remission (%) of DMBA-induced mammary carcinoma tumors in rats at 5.1 mg dose; format: functional; summary of the method: as §3
[39] = species: Rattus norvegicus; assay: Number of DMBA-induced mammary carcinoma tumors in rats at 2 mg dose; format: functional; summary of the method: as §5
[40] = species: Rattus norvegicus; assay: Change in DMBA-induced mammary carcinoma tumor area in rats at 2 mg dose; -100-231; format: functional; summary of the method: as §4
[41] = species: Rattus norvegicus; assay: Percent unchanged DMBA-induced mammary carcinoma tumors in rats at 2 mg dose; format: functional; summary of the method: as §3
[42] = species: Rattus norvegicus; assay: Partial remission (%) of DMBA-induced mammary carcinoma tumors in rats; format: functional; summary of the method: as §5
[43] = species: Rattus norvegicus; assay: Formation of new DMBA-induced mammary carcinoma tumors in rats at 2 mg dose; format: functional; summary of the method: as §5
[44] = target: T1, Estrogen receptor (Mus musculus); assay: Uterotrophic activity in mice as uterus dry weight (mg)/body weight (g) *100 at 0.2 ug dose; format: functional, tissue-based; summary of the method: as §1
[45] = species: Rattus norvegicus; assay: Change in DMBA-induced mammary carcinoma tumor area in rats at 2 mg dose; format: functional; summary of the method: as §4
[46] = species: Rattus norvegicus; assay: Change in body weight of DMBA-induced mammary carcinoma tumor bearing rats at 2 mg dose; format: functional; summary of the method: as §2
[47] = species: Rattus norvegicus; assay: Percent progressive DMBA-induced mammary carcinoma tumors in rats at 2 mg dose; format: functional; summary of the method: as §3
[48] = species: Rattus norvegicus; assay: Complete remission (%) of DMBA-induced mammary carcinoma tumors in rats at 2 mg dose; format: functional; summary of the method: as §5

CCc1c(-c2ccc(OC(C)=O)cc2)n(C)c2cc(OC(C)=O)ccc12
Uterotrophic effect [1]: 13.2
Change of body weight [2]: -7%
Partial remission [3]: 29%
Change of tumor area [4]: -100%
Complete remission [5]: 43%
Anti-uterotrophic effect [6]: 34.7
Uterotrophic effect [7]: 20.4
Anti-uterotrophic effect [8]: 48.8
Change of tumor area [9]: -88%
inhibition [10]: 56%
No. of tumors [11]: 18
New tumors [12]: 10
Uterotrophic effect [13]: 16.2
inhibition [14]: 14%
Uterotrophic effect [15]: 30
Anti-uterotrophic effect [16]: 47.6
inhibition [17]: 52%
inhibition [18]: 17%
Static tumors [19]: 21%
Progressed tumors [20]: 7%
Anti-uterotrophic effect [21]: 33.5

CC(=O)Oc1ccc(-c2c(C)c3cc(OC(C)=O)ccc3n2C)cc1
Uterotrophic effect [1]: 13.7
Change of tumor area [22]: -44%
No. of tumors [23]: 37
Change of tumor area [24]: 9% and 18%
Anti-uterotrophic effect [6]: 28.8
New tumors [25]: 37
Uterotrophic effect [7]: 16.1
Static tumors [26]: 19%
Anti-uterotrophic effect [8]: 39.2
Partial remission [27]: 6%
Progressed tumors [28]: 70%
Complete remission [29]: 32%
inhibition [10]: 42%
Progressed tumors [30]: 39%
Uterotrophic effect [13]: 14.6
Change of body weight [31]: 0%
Change of tumor area [32]: 577%
Change of body weight [33]: 2%
inhibition [14]: 35%
Static tumors [34]: 15%
New tumors [35]: 38
Uterotrophic effect [15]: 20.9
Anti-uterotrophic effect [16]: 40
inhibition [17]: 62%
Change of tumor area [36]: 318%
inhibition [18]: 33%
No. of tumors [37]: 29
Partial remission [38]: 10%
Anti-uterotrophic effect [21]: 36.6

CCc1c(-c2ccc(OC(C)=O)cc2)n(CC)c2cc(OC(C)=O)ccc12
Uterotrophic effect [1]: 36.2
No. of tumors [39]: 36
Change of tumor area [40]: -100%
Static tumors [41]: 5%
Partial remission [42]: 13%
Uterotrophic effect [7]: 46.4
Uterotrophic effect [13]: 45.6
Uterotrophic effect [15]: 44.7
New tumors [43]: 3
Uterotrophic effect [44]: 25.5
Change of tumor area [45]: -95%
Change of body weight [46]: -13%
Progressed tumors [47]: 8%
Complete remission [48]: 74%
